Test results as given in the RNAGym collection of RNA variant scans (doi:10.1126/science.aae0568).
This sample holds only a part of the variants without activity.

B1: tRNA (parent)
chain: GUUCCGUUGGCGUAAUGGUAACGCGUCUCCCUCCUAAGGAGAAGACUGCGGGUUCGAGUCCCGUACGGAACG

Variants of: B1
Assay: yeast fitness relative to wild type (ratio to wild type); higher = fitter; tRNA-Arg(CCU), competitive growth, 37 C, YPD
Outline: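 Genotype frequency changes were the basis for Darwinian fitness relative to wild type. The frequencies came from 100-nucleotide paired-end sequencing of gene amplicons from the start population and each end population of pooled yeast strains with tRNA-Arg(CCU) gene variants at the native locus. Competition ran in YPD at 37°C for 24 hours in six replicates, genotypes needed ≥ 100 starting reads, and estimates < 0.5 were set to 0.5.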

Q: For C34U G51U C60U C62U A65C A69G, which yeast fitness is on record?
A: The yeast fitness was ≤ 0.5.

Q: For U35A A57U U59C, which yeast fitness is on record?
A: Its yeast fitness is ≤ 0.5.

Q: With C34U A37U G58C C62A as the variant, how does the yeast fitness read?
A: Its yeast fitness is 0.736.

Q: For C34A A36C G67A, which yeast fitness is on record?
A: The yeast fitness was ≤ 0.5.

Q: With C34G U47G as the variant, how does the yeast fitness read?
A: Its yeast fitness is 0.561.

Q: For U35C A37C C55A C60G G63C, which yeast fitness is on record?
A: Its yeast fitness is ≤ 0.5.

Q: With C34U A36U C66U as the variant, how does the yeast fitness read?
A: The yeast fitness was ≤ 0.5.

Q: For C34A A57U U59A, which yeast fitness is on record?
A: The yeast fitness was ≤ 0.5.

Q: With C34U C62U as the variant, how does the yeast fitness read?
A: Its yeast fitness is 0.673.

Q: Which yeast fitness does the source give for C33U G68C here?
A: Its yeast fitness is 0.686.

Q: With C34U A36U C66U A69U as the variant, how does the yeast fitness read?
A: The yeast fitness was 0.612.

Q: With C33U C34A A43C G48A as the variant, how does the yeast fitness read?
A: The yeast fitness was ≤ 0.5.

Q: With C34G C49U A57U as the variant, how does the yeast fitness read?
A: Its yeast fitness is ≤ 0.5.

Q: With U35A A69U as the variant, how does the yeast fitness read?
A: Its yeast fitness is 0.806.

Q: With C33U G48A C60U U64G A65U A69C as the variant, how does the yeast fitness read?
A: The yeast fitness was 0.571.

Q: With C33U G38A C46U as the variant, how does the yeast fitness read?
A: Its yeast fitness is 0.562.

Q: For C34G A45C C62G, which yeast fitness is on record?
A: The yeast fitness was ≤ 0.5.

Q: Which yeast fitness does the source give for C34G G52A A65U here?
A: The yeast fitness was ≤ 0.5.

Q: Which yeast fitness does the source give for U35A C66G here?
A: The yeast fitness was 0.599.

Q: For C34A U64C, which yeast fitness is on record?
A: Its yeast fitness is 0.834.

Q: For C33U C46A C55G, which yeast fitness is on record?
A: Its yeast fitness is 0.604.

Q: For C34G A40G, which yeast fitness is on record?
A: The yeast fitness was 0.642.

Q: For C34G U54G, which yeast fitness is on record?
A: The yeast fitness was ≤ 0.5.

Q: With C33U C62A as the variant, how does the yeast fitness read?
A: The yeast fitness was 0.824.

Q: For C33U C62G, which yeast fitness is on record?
A: The yeast fitness was 0.632.

Q: With U35A A37G C49A as the variant, how does the yeast fitness read?
A: Its yeast fitness is ≤ 0.5.

Q: For U35C A45G, which yeast fitness is on record?
A: The yeast fitness was 0.773.

Q: For U35A C49U, which yeast fitness is on record?
A: The yeast fitness was 0.761.

Q: For C34A G51A, which yeast fitness is on record?
A: The yeast fitness was 0.656.

Q: For U35C A37U C46G U54C C61A, which yeast fitness is on record?
A: The yeast fitness was ≤ 0.5.

Q: For C34A A42U G58C C60A C62U, which yeast fitness is on record?
A: Its yeast fitness is 0.571.

Q: For C34G G48A A57G, which yeast fitness is on record?
A: Its yeast fitness is 0.631.

Q: Which yeast fitness does the source give for U35C C46U A69U here?
A: The yeast fitness was 0.832.

Q: For C34G A40C G48A, which yeast fitness is on record?
A: Its yeast fitness is ≤ 0.5.

Q: With C34U U54A as the variant, how does the yeast fitness read?
A: The yeast fitness was ≤ 0.5.

Q: Which yeast fitness does the source give for C34G A42U G44A A45C G48C U64A here?
A: Its yeast fitness is ≤ 0.5.

Q: Which yeast fitness does the source give for C34U A36C U53C here?
A: Its yeast fitness is ≤ 0.5.

Q: For U35A C46G C49U, which yeast fitness is on record?
A: Its yeast fitness is 0.527.

Q: For C34U A40G U47C, which yeast fitness is on record?
A: Its yeast fitness is ≤ 0.5.

Q: With C34A A45G G63C as the variant, how does the yeast fitness read?
A: Its yeast fitness is 0.676.

Q: Which yeast fitness does the source give for C34U C46G A69U here?
A: The yeast fitness was 0.576.

Q: For C34U A37U C46A G51A, which yeast fitness is on record?
A: The yeast fitness was 0.567.

Q: Which yeast fitness does the source give for C34U A40C here?
A: The yeast fitness was 0.613.

Q: For U35A C46A C49G G52A C60U, which yeast fitness is on record?
A: The yeast fitness was 0.661.

Q: Which yeast fitness does the source give for C34G A43U C55U A57C C66A here?
A: Its yeast fitness is 0.639.

Q: For C34U C66U G67A, which yeast fitness is on record?
A: Its yeast fitness is ≤ 0.5.

Q: With C34G G68U as the variant, how does the yeast fitness read?
A: The yeast fitness was 0.638.

Q: With C34G G41C as the variant, how does the yeast fitness read?
A: Its yeast fitness is 0.617.

Q: Which yeast fitness does the source give for C34G C49G U54C C61U A69G here?
A: The yeast fitness was ≤ 0.5.

Q: With U35A G41A C55U as the variant, how does the yeast fitness read?
A: The yeast fitness was 0.539.

Q: With C34G G44A C49A U53A A69U as the variant, how does the yeast fitness read?
A: The yeast fitness was ≤ 0.5.

Q: With U35A A40U C46G U53A as the variant, how does the yeast fitness read?
A: The yeast fitness was ≤ 0.5.

Q: For C34U C61A, which yeast fitness is on record?
A: The yeast fitness was 0.563.

Q: Which yeast fitness does the source give for C34A A45U C46A G50A U54C C55G here?
A: Its yeast fitness is ≤ 0.5.

Q: With C34U A36C A40C C55A C66U as the variant, how does the yeast fitness read?
A: Its yeast fitness is 0.526.

Q: Which yeast fitness does the source give for C34A G41A C55G here?
A: Its yeast fitness is ≤ 0.5.

Q: Which yeast fitness does the source give for C34G U35A A57U here?
A: Its yeast fitness is ≤ 0.5.

Q: For U35A A43C C49A, which yeast fitness is on record?
A: Its yeast fitness is 0.566.

Q: With U35A C60G G63A as the variant, how does the yeast fitness read?
A: Its yeast fitness is 0.503.

Q: For C34U G51U U54A C60U A65C, which yeast fitness is on record?
A: Its yeast fitness is ≤ 0.5.

Q: With U35C A36G as the variant, how does the yeast fitness read?
A: The yeast fitness was 0.931.

Q: With C34U G44C U47G A65G as the variant, how does the yeast fitness read?
A: The yeast fitness was ≤ 0.5.

Q: With C33U G51A A65U as the variant, how does the yeast fitness read?
A: Its yeast fitness is ≤ 0.5.

Q: For C34U G39C A45G, which yeast fitness is on record?
A: The yeast fitness was ≤ 0.5.

Q: For C34U A42C A43U, which yeast fitness is on record?
A: The yeast fitness was ≤ 0.5.

Q: For C34G A37C C62A, which yeast fitness is on record?
A: Its yeast fitness is ≤ 0.5.

Q: Which yeast fitness does the source give for C34G A57G here?
A: The yeast fitness was 0.568.

Q: With C34G A57U as the variant, how does the yeast fitness read?
A: Its yeast fitness is 0.523.

Q: Which yeast fitness does the source give for C34U G41A here?
A: The yeast fitness was 0.606.

Q: With C34G U64G as the variant, how does the yeast fitness read?
A: Its yeast fitness is 0.518.

Q: With C34G U64A as the variant, how does the yeast fitness read?
A: Its yeast fitness is 0.654.

Q: With C34U G39A G48C A65U as the variant, how does the yeast fitness read?
A: The yeast fitness was ≤ 0.5.

Q: For U35C A42C U64A, which yeast fitness is on record?
A: The yeast fitness was ≤ 0.5.

Q: Which yeast fitness does the source give for C34A A40U G67A here?
A: Its yeast fitness is ≤ 0.5.

Q: Which yeast fitness does the source give for C34U G44C U47G A65C C66G here?
A: Its yeast fitness is ≤ 0.5.

Q: For C34U G68C, which yeast fitness is on record?
A: Its yeast fitness is 0.773.

Q: With C34G C49U A65C as the variant, how does the yeast fitness read?
A: The yeast fitness was 0.532.

Q: Which yeast fitness does the source give for C34A U54A G67A here?
A: Its yeast fitness is ≤ 0.5.

Q: Which yeast fitness does the source give for C34A A57G here?
A: Its yeast fitness is 0.715.

Q: Which yeast fitness does the source give for C34A A57C here?
A: Its yeast fitness is ≤ 0.5.

Q: With C34U A43G as the variant, how does the yeast fitness read?
A: Its yeast fitness is 0.789.

Q: For U35A A57U C66G, which yeast fitness is on record?
A: The yeast fitness was ≤ 0.5.

Q: For C34U C62G C66G G67U, which yeast fitness is on record?
A: The yeast fitness was ≤ 0.5.
